For 15 molecules, IC50 and inhibition results are on record in ChEMBL document CHEMBL1152646, “Synthesis, molecular docking and biological evaluation of metronidazole derivatives as potent Helicobacter pylori urease inhibitors” (Bioorg Med Chem, 2009).

Broadly, the IC50 is the concentration needed to halve the response being measured. The inhibition is how much of the control response was suppressed.

Structures are written as SMILES. Calls of active or inactive are those of the source. No cut-off for these calls is given here.

Chain of Urease subunit alpha/Urease subunit beta (P69996 whole entry): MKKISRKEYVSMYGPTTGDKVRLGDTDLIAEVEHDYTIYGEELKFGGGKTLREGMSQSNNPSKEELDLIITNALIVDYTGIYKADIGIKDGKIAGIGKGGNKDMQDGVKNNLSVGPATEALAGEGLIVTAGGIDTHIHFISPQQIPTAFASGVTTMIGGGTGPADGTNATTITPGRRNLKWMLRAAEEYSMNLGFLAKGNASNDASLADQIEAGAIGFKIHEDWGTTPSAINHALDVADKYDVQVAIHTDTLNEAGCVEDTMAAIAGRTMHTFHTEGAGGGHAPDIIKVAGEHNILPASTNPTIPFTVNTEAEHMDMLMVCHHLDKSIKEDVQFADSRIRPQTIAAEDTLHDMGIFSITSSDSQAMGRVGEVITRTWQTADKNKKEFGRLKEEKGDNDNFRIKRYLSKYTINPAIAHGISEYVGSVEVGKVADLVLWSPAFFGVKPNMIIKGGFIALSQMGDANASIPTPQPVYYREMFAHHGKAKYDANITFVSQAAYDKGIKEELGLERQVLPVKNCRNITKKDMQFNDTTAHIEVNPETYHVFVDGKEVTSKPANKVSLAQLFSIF
Chain of Urease subunit alpha/Urease subunit beta (P14916 whole entry, further chain): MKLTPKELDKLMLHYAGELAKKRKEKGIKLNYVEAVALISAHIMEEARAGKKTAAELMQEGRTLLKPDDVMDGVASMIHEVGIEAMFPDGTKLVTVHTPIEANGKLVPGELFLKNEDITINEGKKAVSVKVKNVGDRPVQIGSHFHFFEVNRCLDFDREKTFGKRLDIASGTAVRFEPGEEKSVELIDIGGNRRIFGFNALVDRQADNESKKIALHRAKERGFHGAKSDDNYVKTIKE

The first assay has as its target Urease subunit alpha/Urease subunit beta (Helicobacter pylori (strain ATCC 700392 / 26695) (Campylobacterpylori), UniProt P69996). Briefly: Inhibition of Helicobacter pylori ATCC 43504 urease assessed as ammonia production after 3 hrs by indophenol method. Summed up: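 Crude urease came from H. pylori grown 24 h at 37 °C, microaerobic, in brucella broth with 10% heat-inactivated horse serum. Cells were PBS-washed, frozen at -80 °C, sonicated 60 s in water with protease inhibitors, and mixed 1:1 with glycerol. Enzyme (4 U) and compound were preincubated at room temperature. Percent inhibition was screened at 1 mM; IC50 came from dose–response curves (≥3 experiments, mean S.D.).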
As for `Cc1ncc([N+](=O)[O-])n1CCOC(=O)c1cc(Cl)ccc1OCCn1c([N+](=O)[O-])cnc1C`, the 50% inhibitory concentration (IC50) is 12 µM.
On the same count and under the same terms, to `Cc1ncc([N+](=O)[O-])n1CCOC(=O)c1cc(Br)ccc1OCCn1c([N+](=O)[O-])cnc1C` belongs 26 µM.

In another assay the target is Urease subunit alpha/Urease subunit beta (Helicobacter pylori (strain ATCC 700392 / 26695) (Campylobacterpylori)) (UniProt P69996+P14916). Kind of assay: Inhibition of Helicobacter pylori ATCC 43504 urease assessed as ammonia production at 1 mM after 3 hrs by indophenol method. In short, it runs like this: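 Crude urease from H. pylori ATCC 43504 grown 24 h at 37 °C microaerobically in brucella broth with 10% heat-inactivated horse serum; cells PBS-washed, stored at -80 °C, sonicated 60 s in water with protease inhibitors, extract mixed 1:1 with glycerol. Enzyme (4 U) preincubated 3 h at room temperature with compound; ammonia measured by indophenol method; percent inhibition.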
Chain of Urease subunit alpha/Urease subunit beta (Helicobacter pylori (strain ATCC 700392 / 26695) (Campylobacterpylori)) (P14916 whole entry, looked up): as the sequence (P14916 whole entry, further chain) above
Chain of Urease subunit alpha/Urease subunit beta (Helicobacter pylori (strain ATCC 700392 / 26695) (Campylobacterpylori)) (P69996 whole entry, looked up): as the sequence (P69996 whole entry) above
Consider `Cc1ncc([N+](=O)[O-])n1CCOc1c(I)cc(I)cc1C(=O)O`, for which the inhibition is 53.9%.
The same measure, in the same setting: then `Cc1ncc([N+](=O)[O-])n1CCOC(=O)c1cc(I)ccc1OCCn1c([N+](=O)[O-])cnc1C`, with 78.7%.
Still for that read-out and setting: to `Cc1ncc([N+](=O)[O-])n1CCOc1c(Cl)cc(Cl)cc1C(=O)O` belongs 56.8%; to `Cc1ncc([N+](=O)[O-])n1CCOC(=O)c1ccc(Cl)cc1OCCn1c([N+](=O)[O-])cnc1C`, 82.2%.
Same read-out and setting: then `Cc1ncc([N+](=O)[O-])n1CCOc1c(Br)cc(Br)cc1C(=O)O`, with 56.1%.
As to `Cc1ccc(C(=O)O)c(OCCn2c([N+](=O)[O-])cnc2C)c1`, the inhibition result is “inactive”.
With `Cc1ncc([N+](=O)[O-])n1CCOc1cc(N)ccc1C(=O)O`, the inhibition was determined as 38.3%.
The same measure, in the same setting: to `Cc1ncc([N+](=O)[O-])n1CCOC(=O)c1cc(S(=O)(=O)O)ccc1OCCn1c([N+](=O)[O-])cnc1C` belongs 61.2%; to `Cc1ncc([N+](=O)[O-])n1CCO`, “inactive”; to `Cc1ncc([N+](=O)[O-])n1CCOC(=O)c1cc(Cl)ccc1OCCn1c([N+](=O)[O-])cnc1C`, 95.3%.
Same read-out and setting: then `Cc1ccc(OCCn2c([N+](=O)[O-])cnc2C)c(C(=O)OCCn2c([N+](=O)[O-])cnc2C)c1`, with 48.4%; and `Cc1cccc(C(=O)OCCn2c([N+](=O)[O-])cnc2C)c1OCCn1c([N+](=O)[O-])cnc1C`, with 42.1%.
With `Cc1ncc([N+](=O)[O-])n1CCOC(=O)c1cc(Br)ccc1OCCn1c([N+](=O)[O-])cnc1C`, the inhibition came out at 93.9%.
Same read-out and setting: then `Cc1ccc(S(=O)(=O)OCCn2c([N+](=O)[O-])cnc2C)cc1`, with 78.1%; and `Cc1ccc(C(=O)OCCn2c([N+](=O)[O-])cnc2C)c(OCCn2c([N+](=O)[O-])cnc2C)c1`, with 38.3%.
